From ChEMBL document CHEMBL1944580, “Synthesis of novel sulfonamide-1,2,4-triazoles, 1,3,4-thiadiazoles and 1,3,4-oxadiazoles, as potential antibacterial and antifungal agents. Biological evaluation and conformational analysis studies” (2012)
Converted amounts (≈) assume the structure as drawn.

Key:
[1] = system: Staphylococcus aureus; assay: Antibacterial activity against Staphylococcus aureus ATCC 6538 after 24 hrs by micro dilution method; type: functional; conditions: ATCC 6538, 24 h
Method in brief: (§1)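 Microdilution MIC in 96-well plates. Bacterial suspensions adjusted in sterile saline to 1.0 × 10^5 CFU/ml, giving 1.0 × 10^4 cfu per well in LB broth. Compounds tested at up to 1 mg/ml. Plates incubated 24 h. MIC taken as the lowest concentration with no visible growth under a binocular microscope. OD at 655 nm was also read against a blank and the positive control. Streptomycin and ampicillin were the positive controls.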

[2] = system: Bacillus cereus; assay: Antibacterial activity against Bacillus cereus clinical isolate after 24 hrs by micro dilution method; type: functional; method in brief: as §1
[3] = system: Micrococcus flavus; assay: Antibacterial activity against Micrococcus flavus ATCC 10240 after 24 hrs by micro dilution method; type: functional; conditions: ATCC 10240, 24 h; method in brief: as §1
[4] = system: Listeria monocytogenes; assay: Antibacterial activity against Listeria monocytogenes NCTC 7973 after 24 hrs by micro dilution method; type: functional; conditions: NCTC 7973, 24 h; method in brief: as §1
[5] = system: Pseudomonas aeruginosa; assay: Antibacterial activity against Pseudomonas aeruginosa ATCC 27853 after 24 hrs by micro dilution method; type: functional; conditions: ATCC 27853, 24 h; method in brief: as §1
[6] = system: Enterobacter cloacae; assay: Antibacterial activity against Enterobacter cloacae human isolate after 24 hrs by micro dilution method; type: functional; method in brief: as §1
[7] = system: Salmonella typhimurium; assay: Antibacterial activity against Salmonella Typhimurium ATCC 13311 after 24 hrs by micro dilution method; type: functional, Salmonella enterica subsp. enterica serovar Typhimurium; conditions: Salmonella enterica, ATCC 13311, 24 h; method in brief: as §1
[8] = system: Escherichia coli; assay: Antibacterial activity against Escherichia coli ATCC 35210 after 24 hrs by micro dilution method; type: functional; conditions: ATCC 35210, 24 h; method in brief: as §1
[9] = system: Staphylococcus aureus; assay: Antibacterial activity against Staphylococcus aureus ATCC 6538 treated for 24 hrs followed by sub-cultivated for 72 hrs by micro dilution method; type: functional
Method in brief: (§2)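 2 µl from each well was serially subcultured into 100 µl fresh broth per well and incubated a further 72 h. MBC is the lowest concentration with no visible growth, taken as 99.5% killing of the original inoculum. Streptomycin and ampicillin were the positive controls.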

[10] = system: Bacillus cereus; assay: Antibacterial activity against Bacillus cereus clinical isolate treated for 24 hrs followed by sub-cultivated for 72 hrs by micro dilution method; type: functional; method in brief: as §2
[11] = system: Micrococcus flavus; assay: Antibacterial activity against Micrococcus flavus ATCC 10240 treated for 24 hrs followed by sub-cultivated for 72 hrs by micro dilution method; type: functional; method in brief: as §2
[12] = system: Listeria monocytogenes; assay: Antibacterial activity against Listeria monocytogenes NCTC 7973 treated for 24 hrs followed by sub-cultivated for 72 hrs by micro dilution method; type: functional; method in brief: as §2
[13] = system: Pseudomonas aeruginosa; assay: Antibacterial activity against Pseudomonas aeruginosa ATCC 27853 treated for 24 hrs followed by sub-cultivated for 72 hrs by micro dilution method; type: functional; method in brief: as §2
[14] = system: Enterobacter cloacae; assay: Antibacterial activity against Enterobacter cloacae human isolate treated for 24 hrs followed by sub-cultivated for 72 hrs by micro dilution method; type: functional; method in brief: as §2
[15] = system: Salmonella typhimurium; assay: Antibacterial activity against Salmonella Typhimurium ATCC 13311 treated for 24 hrs followed by sub-cultivated for 72 hrs by micro dilution method; type: functional, Salmonella enterica subsp. enterica serovar Typhimurium; conditions: Salmonella enterica; method in brief: as §2
[16] = system: Escherichia coli; assay: Antibacterial activity against Escherichia coli ATCC 35210 treated for 24 hrs followed by sub-cultivated for 72 hrs by micro dilution method; type: functional; method in brief: as §2
[17] = system: Talaromyces funiculosus; assay: Antifungal activity against Penicillium funiculosum ATCC 36839 after 72 hrs by serial dilution method; type: functional; conditions: ATCC 36839, 72 h
Method in brief: (§3)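 Modified microdilution MIC. Spores were washed from malt agar cultures with sterile 0.85% saline containing 0.1% Tween 80 and adjusted to about 1.0 × 10^5 per 100 µl well in malt broth. Compounds were dissolved in DMSO (1 mg/ml). Plates incubated 72 h at 28 °C. MIC is the lowest concentration with no visible growth under a binocular microscope. Bifonazole and ketoconazole were the references.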

[18] = system: Penicillium ochrochloron; assay: Antifungal activity against Penicillium ochrochloron ATCC 9112 after 72 hrs by serial dilution method; type: functional; conditions: ATCC 9112, 72 h; method in brief: as §3
[19] = system: Trichoderma viride; assay: Antifungal activity against Trichoderma viride IAM 5061 after 72 hrs by serial dilution method; type: functional; conditions: IAM 5061, 72 h; method in brief: as §3
[20] = system: Aspergillus fumigatus; assay: Antifungal activity against Aspergillus fumigatus human isolate after 72 hrs by serial dilution method; type: functional; method in brief: as §3
[21] = system: Aspergillus niger; assay: Antifungal activity against Aspergillus niger ATCC 6275 after 72 hrs by serial dilution method; type: functional; conditions: ATCC 6275, 72 h; method in brief: as §3
[22] = system: Aspergillus flavus; assay: Antifungal activity against Aspergillus flavus ATCC 9643 after 72 hrs by serial dilution method; type: functional; conditions: ATCC 9643, 72 h; method in brief: as §3
[23] = system: Aspergillus versicolor; assay: Antifungal activity against Aspergillus versicolor ATCC 11730 after 72 hrs by serial dilution method; type: functional; conditions: ATCC 11730, 72 h; method in brief: as §3
[24] = system: Fulvia fulva; assay: Antifungal activity against Fulvia fulva after 72 hrs by serial dilution method; type: functional; method in brief: as §3
[25] = system: Talaromyces funiculosus; assay: Antifungal activity against Penicillium funiculosum ATCC 36839 treated for 72 hrs followed by sub-cultivated for 5 days by serial dilution method; type: functional
Method in brief: (§4)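 MFC obtained after the 72 h, 28 °C malt-broth microdilution (spore inoculum about 1.0 × 10^5 per well, compounds from 1 mg/ml DMSO). 2 µl was serially subcultured into 100 µl broth per well and incubated a further 5 days at 28 °C. MFC is the lowest concentration with no visible growth, taken as 99.5% killing of the original inoculum.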

[26] = system: Penicillium ochrochloron; assay: Antifungal activity against Penicillium ochrochloron ATCC 9112 treated for 72 hrs followed by sub-cultivated for 5 days by serial dilution method; type: functional; method in brief: as §4
[27] = system: Trichoderma viride; assay: Antifungal activity against Trichoderma viride IAM 5061 treated for 72 hrs followed by sub-cultivated for 5 days by serial dilution method; type: functional; method in brief: as §4
[28] = system: Aspergillus fumigatus; assay: Antifungal activity against Aspergillus fumigatus human isolate treated for 72 hrs followed by sub-cultivated for 5 days by serial dilution method; type: functional; method in brief: as §4
[29] = system: Aspergillus niger; assay: Antifungal activity against Aspergillus niger ATCC 6275 treated for 72 hrs followed by sub-cultivated for 5 days by serial dilution method; type: functional; method in brief: as §4
[30] = system: Aspergillus flavus; assay: Antifungal activity against Aspergillus flavus ATCC 9643 treated for 72 hrs followed by sub-cultivated for 5 days by serial dilution method; type: functional; method in brief: as §4
[31] = system: Aspergillus versicolor; assay: Antifungal activity against Aspergillus versicolor ATCC 11730 treated for 72 hrs followed by sub-cultivated for 5 days by serial dilution method; type: functional; method in brief: as §4
[32] = system: Fulvia fulva; assay: Antifungal activity against Fulvia fulva treated for 72 hrs followed by sub-cultivated for 5 days by serial dilution method; type: functional; method in brief: as §4

MIC [1]	MIC [2]	MIC [3]	MIC [4]	MIC [5]	MIC [6]	MIC [7]	MIC [8]	MIC [17]	MIC [18]	MIC [19]	MIC [20]	SMILES	MBC [9]	MBC [10]	MBC [11]	MBC [12]	MBC [13]	MBC [14]	MBC [15]	MBC [16]	other results
250 µM (≈ 99.6 µg/mL)	250 µM (≈ 99.6 µg/mL)	630 µM (≈ 251 µg/mL)	380 µM (≈ 151 µg/mL)	380 µM (≈ 151 µg/mL)	500 µM (≈ 199 µg/mL)	500 µM (≈ 199 µg/mL)	130 µM (≈ 51.8 µg/mL)	130 µM (≈ 51.8 µg/mL)	130 µM (≈ 51.8 µg/mL)	30 µM (≈ 12 µg/mL)	250 µM (≈ 99.6 µg/mL)	CCCCn1c(Cc2cc(OC)c(OC)cc2S(=O)(=O)N(C)C)n[nH]c1=O	500 µM (≈ 199 µg/mL)	760 µM (≈ 303 µg/mL)	630 µM (≈ 251 µg/mL)	380 µM (≈ 151 µg/mL)	380 µM (≈ 151 µg/mL)	760 µM (≈ 303 µg/mL)	760 µM (≈ 303 µg/mL)	250 µM (≈ 99.6 µg/mL)	MIC [21]: 130 µM (≈ 51.8 µg/mL); MIC [22]: 130 µM (≈ 51.8 µg/mL); MIC [23]: 130 µM (≈ 51.8 µg/mL); MIC [24]: 250 µM (≈ 99.6 µg/mL); MFC [25]: 250 µM (≈ 99.6 µg/mL); MFC [26]: 380 µM (≈ 151 µg/mL); MFC [27]: 60 µM (≈ 23.9 µg/mL); MFC [28]: 250 µM (≈ 99.6 µg/mL); MFC [29]: 380 µM (≈ 151 µg/mL); MFC [30]: 380 µM (≈ 151 µg/mL); MFC [31]: 380 µM (≈ 151 µg/mL); MFC [32]: 250 µM (≈ 99.6 µg/mL)
390 µM (≈ 155 µg/mL)	250 µM (≈ 99.6 µg/mL)	390 µM (≈ 155 µg/mL)	390 µM (≈ 155 µg/mL)	390 µM (≈ 155 µg/mL)	250 µM (≈ 99.6 µg/mL)	250 µM (≈ 99.6 µg/mL)	130 µM (≈ 51.8 µg/mL)	130 µM (≈ 51.8 µg/mL)	250 µM (≈ 99.6 µg/mL)	30 µM (≈ 12 µg/mL)	250 µM (≈ 99.6 µg/mL)	COc1cc(Cc2n[nH]c(=O)n2C(C)(C)C)c(S(=O)(=O)N(C)C)cc1OC	390 µM (≈ 155 µg/mL)	780 µM (≈ 311 µg/mL)	390 µM (≈ 155 µg/mL)	390 µM (≈ 155 µg/mL)	390 µM (≈ 155 µg/mL)	250 µM (≈ 99.6 µg/mL)	250 µM (≈ 99.6 µg/mL)	250 µM (≈ 99.6 µg/mL)	MIC [21]: 250 µM (≈ 99.6 µg/mL); MIC [22]: 250 µM (≈ 99.6 µg/mL); MIC [23]: 250 µM (≈ 99.6 µg/mL); MIC [24]: 250 µM (≈ 99.6 µg/mL); MFC [25]: 250 µM (≈ 99.6 µg/mL); MFC [26]: 380 µM (≈ 151 µg/mL); MFC [27]: 250 µM (≈ 99.6 µg/mL); MFC [28]: 380 µM (≈ 151 µg/mL); MFC [29]: 380 µM (≈ 151 µg/mL); MFC [30]: 380 µM (≈ 151 µg/mL); MFC [31]: 380 µM (≈ 151 µg/mL); MFC [32]: 250 µM (≈ 99.6 µg/mL)
